{"source": "ChEMBL document CHEMBL5370602", "about": "“Structure-Based Design of a Lead Compound Derived from Natural Schweinfurthins with Antitumor Properties That Target Oxysterol-Binding Protein” (J Med Chem, 2023)", "key": {"mTORC1 (Homo sapiens) [1]": {"biological_target": "T1, mTORC1 (Homo sapiens) (UniProt P42345+Q8N122+Q9BVC4)", "assay": "Inhibition of mTORC1 signalling in human U-87 MG cells assessed as decrease in S6K phosphorylation at T389 residue at 0.05 to 1 uM incubated for 48 hrs by Western blot analysis", "assay_type": "cell-based", "outline": "(§1)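 U-87 MG cells cultured two days, then exposed 48 h to increasing doses. Lysed in RIPA with protease inhibitors; 5 µg protein run on 4-20% SDS gels and transferred to PVDF. Probed for phospho/total AKT, S6, S6K, P62 and LC3, detected by ECL. Band intensities normalized to β-actin.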"}, "[2]": {"assay": "Metabolic stability in mouse liver microsomes assessed as intrinsic clearance at 2.5 uM and measured upto 45 mins in presence of NADPH by LC-MS/MS analysis", "assay_type": "ADME, Microsome", "settings": "read-out: CLH"}, "[3]": {"biological_target": "T2, Oxysterol-binding protein 1 (Homo sapiens) (UniProt P22059)", "T2 sequence (whole entry)": "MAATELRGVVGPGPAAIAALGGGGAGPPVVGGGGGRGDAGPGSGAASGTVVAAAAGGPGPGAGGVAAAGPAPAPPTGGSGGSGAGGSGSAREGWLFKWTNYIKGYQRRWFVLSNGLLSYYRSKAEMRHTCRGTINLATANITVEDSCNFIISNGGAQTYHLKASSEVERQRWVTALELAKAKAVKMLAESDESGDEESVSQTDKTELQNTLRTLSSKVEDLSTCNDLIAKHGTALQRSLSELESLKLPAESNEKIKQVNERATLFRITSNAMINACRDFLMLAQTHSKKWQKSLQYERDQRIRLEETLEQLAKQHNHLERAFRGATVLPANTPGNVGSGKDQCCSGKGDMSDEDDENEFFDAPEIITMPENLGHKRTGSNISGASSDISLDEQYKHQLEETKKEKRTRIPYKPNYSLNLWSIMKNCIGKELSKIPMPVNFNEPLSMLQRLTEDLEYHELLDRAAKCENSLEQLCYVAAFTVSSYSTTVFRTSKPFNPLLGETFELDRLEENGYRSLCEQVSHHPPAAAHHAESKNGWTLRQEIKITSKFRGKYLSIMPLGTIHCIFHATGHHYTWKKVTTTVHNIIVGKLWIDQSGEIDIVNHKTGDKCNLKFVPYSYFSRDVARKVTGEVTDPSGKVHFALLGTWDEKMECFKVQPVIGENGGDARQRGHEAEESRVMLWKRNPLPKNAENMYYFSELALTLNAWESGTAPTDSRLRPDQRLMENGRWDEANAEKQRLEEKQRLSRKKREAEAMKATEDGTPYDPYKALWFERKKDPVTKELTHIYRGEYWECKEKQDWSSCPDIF", "assay": "Inhibition of human OSBP in human hTERT-RPE1 cells co-transfected with GFP-P4MSidM and TagBFP-betaGalT1 assessed as increase in PI4P at TGN by measuring GFP-P4M fluorescence and measured after 50 mins by immunofluorescence analysis", "assay_type": "cell-based", "outline": "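hTERT-RPE-1 cells electroporated with GFP-P4M^SidM (PI4P probe) and TagBFP-βGalT1, plated 18-24 h. Timelapse confocal imaging at 37 °C after compound addition, with P4M-GFP intensity at the TGN tracked over time and compared before and 50 min after addition. Mean of 4 to 6 independent experiments ± SEM.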"}, "[4]": {"assay": "Antitumor activity in high alert medicated patient derived human GBM1 cells xenografted in immunodeficient nude mouse model assessed as change in tumor volume at 50 mg/kg,ip QD cotreatment with Temozolomide at 42 mg/kg,po QD and measured after 11 days relative to control", "assay_type": "functional", "settings": "time 11 day", "outline": "(§2)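 Female athymic nude mice bearing subcutaneous GBM1-HAM PDX fragments (20 mm³); treatment began day 11 post-implant at tumour volumes 75-196 mm³, 10 per group. Compound i.p. daily in cyclodextrin vehicle (17 days alone, 27 days in combination); temozolomide 42 mg/kg p.o. daily for 5 days in PBS/glucose/Tween 80. Calliper volumes three times weekly; body weight and clinical signs monitored.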"}, "[5]": {"assay": "Metabolic stability in mouse liver microsomes assessed as compound remaining at 2.5 uM and measured after 45 mins in absence of NADPH by LC-MS/MS analysis", "assay_type": "ADME, Microsome", "settings": "read-out: Stability"}, "[6]": {"assay": "Toxicity in immunodeficient nude mouse model xenografted with high alert medicated patient derived human GBM1 cells assessed as clinical symptoms at 50 mg/kg,ip QD for 27 days cotreatment with Temozolomide at 42 mg/kg,po QD for 5 days", "assay_type": "organism-based", "settings": "in vivo, 648 h, time 27 day", "outline": "as §2"}, "[7]": {"assay": "Drug uptake in human hTERT-RPE1 cells assessed as drug co-localization with OSBP perinuclear region of cell incubated for 30 mins by immunofluorescence analysis", "assay_type": "ADME, cell-based", "settings": "tert-rpe1, 0.5 h", "outline": "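hTERT-RPE-1 cells incubated 30 min with compound, then fixed (4% paraformaldehyde, 0.1% glutaraldehyde, 10 min), quenched with 50 mM NH₄Cl and permeabilized in saponin 0.05%/BSA 0.2%. Immunolabeled for OSBP and TGN-46. Compound imaged directly by UV-adapted widefield fluorescence (excitation 330, emission 410 nm).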"}, "mTORC1 (Homo sapiens) [8]": {"biological_target": "T1, mTORC1 (Homo sapiens)", "assay": "Inhibition of mTORC1 signalling in human U-87 MG cells assessed as decrease in S6 phosphorylation at S240/244 residue at 0.05 to 1 uM incubated for 48 hrs by Western blot analysis", "assay_type": "cell-based", "outline": "as §1"}, "[9]": {"assay": "Antitumor activity in high alert medicated patient derived human GBM1 cells xenografted in immunodeficient nude mouse model assessed as T/C ratio at 50 mg/kg,ip QD and measured after 9 to 11 days", "assay_type": "functional", "settings": "time 9-11 day", "outline": "as §2"}, "[10]": {"assay": "Metabolic stability in mouse liver microsomes assessed as compound remaining at 2.5 uM and measured after 45 mins in presence of NADPH by LC-MS/MS analysis", "assay_type": "ADME, Microsome", "settings": "read-out: Stability"}, "mTORC2 (Homo sapiens)": {"biological_target": "mTORC2 (Homo sapiens) (UniProt P42345+Q6R327+Q9BVC4+Q9BPZ7)", "assay": "Inhibition of mTORC2 signalling in human U-87 MG cells assessed as decrease in AKT phosphorylation at S473 residue at 0.05 to 1 uM incubated for 48 hrs by Western blot analysis", "assay_type": "cell-based", "outline": "as §1"}, "[11]": {"assay": "Antitumor activity in high alert medicated patient derived human GBM1 cells xenografted in immunodeficient nude mouse model assessed as tumor growth inhibition at 50 mg/kg,ip QD cotreatment with Temozolomide at 42 mg/kg,po QD and measured from 9 to 11 days", "assay_type": "functional", "outline": "as §2"}, "A549": {"test_system": "A549", "assay": "Antiproliferative activity against human A549 cells assessed as inhibition of cell proliferation incubated for 72 hrs by CellTiter-Glo luminescent assay", "assay_type": "functional, cell-based", "settings": "A549, 72 h", "outline": "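A549 in RPMI 1640 and U-87MG in DMEM, each with 10% FCS and 1% glutamine, at 37 °C and 5% CO₂. Cells seeded at 3000/well, dosed the next day, treated 72 h. Viability read by CellTiter-Glo luminescence with DMSO-treated cells set to 100%. IC50 taken from survival curves over three independent experiments.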"}, "U-87 MG": {"test_system": "U-87 MG", "assay": "Induction of autophagy in human U-87 MG cells assessed as decrease in P62 expression at 0.05 to 1 uM incubated for 48 hrs by Western blot analysis", "assay_type": "functional, cell-based", "settings": "U-87MG ATCC", "outline": "as §1"}, "[12]": {"assay": "Toxicity in immunodeficient mouse assessed as clinical symptoms at 100 mg/kg,ip QD for 5 days", "assay_type": "organism-based", "settings": "in vivo, 120 h, time 5 day"}}, "note": "pIC50: −log10 of the molar value. Activity calls are given as the source filed them. The calls are words filed in the database; no cut-off is given here.", "data": [{"compound": "CC1(C)CCc2c(O)cc(/C=C/c3cc(O)c4c(c3)C[C@@H]3C(C)(C)[C@H](OC=O)CC[C@@]3(C)O4)cc2O1", "values": [{"measurement": "inhibition", "setting": "mTORC1 (Homo sapiens) [1]", "result": "Dose-Dependent Effect"}, {"measurement": "microsomal CLint at 2.5 µM", "setting": "[2]", "result": 120, "unit": "µL/min/mg"}, {"measurement": "inhibition", "setting": "[3]", "result": "Active"}, {"measurement": "Activity", "setting": "[4]", "result": 329.18, "unit": "%"}, {"measurement": "remaining at 0.75 h, 2.5 µM", "setting": "[5]", "result": 16, "unit": "%"}, {"measurement": "Activity", "setting": "[6]", "result": "Non-Toxic"}, {"measurement": "Drug uptake", "setting": "[7]", "result": "Active"}, {"measurement": "inhibition", "setting": "mTORC1 (Homo sapiens) [8]", "result": "Dose-Dependent Effect"}, {"measurement": "T/C", "setting": "[9]", "result": 70.05, "unit": "%"}, {"measurement": "remaining at 0.75 h, 2.5 µM", "setting": "[10]", "result": 5.3, "unit": "%"}, {"measurement": "inhibition", "setting": "mTORC2 (Homo sapiens)", "result": "Dose-Dependent Effect"}, {"measurement": "TGDI at 50 mg/kg", "setting": "[11]", "result": 2.07, "unit": "%"}, {"measurement": "pIC50", "setting": "A549", "result": 6.13}, {"measurement": "Activity", "setting": "U-87 MG", "result": "Dose-Dependent Effect"}, {"measurement": "Activity", "setting": "[12]", "result": "Non-Toxic"}]}]}
